High-throughput results deposited in PubChem by The Scripps Research Institute Molecular Screening Center.
TAAR1 agonist: human TAAR1 agonists, primary screen, Fluo-8 calcium fluorescence, CHO RD-HGA16 cells. vehicle wells 0%, saturating PEA agonist 100%. hit rate 0.99% among 360,000. activation, % at 3 µM;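 active means activation above the mean activation of all test compounds in the run plus 3 SD, cut at about 38% in these data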
Target sequence (Q96RJ0 whole entry, looked up): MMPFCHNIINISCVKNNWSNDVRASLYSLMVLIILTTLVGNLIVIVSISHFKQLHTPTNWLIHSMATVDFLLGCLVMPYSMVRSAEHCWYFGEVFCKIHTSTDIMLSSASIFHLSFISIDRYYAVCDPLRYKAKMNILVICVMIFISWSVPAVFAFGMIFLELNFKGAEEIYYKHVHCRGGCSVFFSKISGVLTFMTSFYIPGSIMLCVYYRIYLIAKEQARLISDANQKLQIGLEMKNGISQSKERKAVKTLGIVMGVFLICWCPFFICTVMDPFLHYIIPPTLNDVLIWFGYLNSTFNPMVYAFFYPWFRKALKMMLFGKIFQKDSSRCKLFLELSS
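System: CHO RD-HGA16 cells carrying human TAAR1 plus Gα16; Incubation: 17-24 h seeding, 75 min 37 °C dye, 30 min RT; Measured by: Fluo-8 fluorescence, 5 s baseline then 140 s kinetic read; Control set: DMSO and PEA EC100; Replication: single well for each compound.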
TAAR1 antagonist: human TAAR1 antagonists, primary screen, Fluo-8 calcium fluorescence, CHO RD-HGA16 cells | Trace amine-associated receptor 1 (Homo sapiens), Q96RJ0 | antagonist | inhibition, % at 3 µM | hit rate 1.5% among 360,000 | AID 624466, 2012;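 active means inhibition above a per-plate cutoff, the mean inhibition of test compounds on that plate plus 3 SD, cut at about 49% in these data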
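Test system – hTAAR1-expressing CHO RD-HGA16 cells, Gα16-coupled · Reagent – β-PEA at EC80 concentration, post-compound challenge · Compound dosing – 3 µM, single point · Timing – 140 s kinetic read after compound, 140 s after agonist · Detection – Fluo-8 intracellular calcium dye fluorescence, real-time kinetic reads · Control set – DMSO and EC80 PEA controls · Repeats – n of 1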
OX1R antag-1: OX1R (HCRTR1) antagonists, primary screen, fluorescence, CHO/OX1R cells, Fluo-8 calcium, orexin A. Fluo-8 calcium fluorescence. inhibition, % at 5 µM. Orexin/Hypocretin receptor type 1 (Homo sapiens), O43613. hit rate 0.43% among 330,000;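 active means inhibition above its plate's threshold, mean inhibition of all tested compounds on the plate plus 3 SD, cut at about 37% in these data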
GPR7 antagonist: GPR7 receptor antagonists, primary screen, cell-based, fluorescence, single concentration. hit rate 1.1% among 290,000. inhibition, % at 4.4 µM. Neuropeptides B/W receptor type 1 (Homo sapiens), P48145. GPR7-expressing cells, fluorescence antagonist assay; in the data active means inhibition above about 16%, passing the limit was not always enough;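 further: cells stimulated with the agonist NPW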
Target sequence (P48145 whole entry, looked up): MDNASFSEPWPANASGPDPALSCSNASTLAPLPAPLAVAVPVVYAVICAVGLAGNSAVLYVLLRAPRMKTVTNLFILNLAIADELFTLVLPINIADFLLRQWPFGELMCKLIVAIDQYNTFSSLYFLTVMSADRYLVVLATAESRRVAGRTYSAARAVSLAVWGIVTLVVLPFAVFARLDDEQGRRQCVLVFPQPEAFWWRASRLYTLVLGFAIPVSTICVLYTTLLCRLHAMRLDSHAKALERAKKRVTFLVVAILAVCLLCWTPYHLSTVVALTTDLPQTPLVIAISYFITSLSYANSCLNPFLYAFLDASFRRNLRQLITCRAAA
CHO parental Ca: ATP-evoked calcium signal inhibitors, parental CHO, primary screen, counter-screen for OX1R antagonist project, cell-based, fluorescence, Fluo-8 calcium dye; hit rate 0.63% among 330,000; inhibition, % at 5.6 µM; parental CHO-K1, ATP-induced calcium, Fluo-8 fluorescence;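 active means inhibition above that plate's mean sample inhibition plus 3 SD, cut at about 26% in these data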
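material = parental CHO cells | also added = ATP as calcium-mobilizing challenge | dosing = single point at 5.6 µM | detection = intracellular calcium via Fluo-8 no-wash fluorescent dye | read-out = % inhibition | benchmarks = low control ATP plus DMSO, high control DMSO only | repeats = one well per compound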
OX1R antag-2: antagonists of human orexin 1 receptor (OX1R). OX1R-expressing cells, FRET antagonist read-out. Orexin/Hypocretin receptor type 1 (Homo sapiens), O43613. inhibition, % at 6.6 µM. hit rate 1.8% among 330,000; in the data active means inhibition mostly above about 38%, no sharp cut-off; inactive means mostly below about 40%
GPR7 antag cf: GPR7 receptor antagonists, confirmation, cell-based, fluorescence, single concentration | shares compounds with GPR7 antagonist | GPR7-expressing cells, calcium fluorescence antagonist mode | inhibition, % at 4.4 µM | hit rate 52% among 2,400 | AID 1952, 2009; in the data active means inhibition above about 24%;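 further: stimulated with the GPR7 agonist NPW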
MCHR1 antagonist: MCHR1 antagonists in cells, counter-screen for GPR7 antagonist project, cell-based, fluorescence, human. shares compounds with GPR7 antagonist. MCHR1-expressing cells, fluorescence antagonist assay. inhibition, % at 4.4 µM. hit rate 62% among 2,400; in the data active means inhibition above about 22%
TAAR1 ag conf: human TAAR1 agonists, retest of hits, confirmation, Fluo-8 calcium fluorescence, CHO RD-HGA16 cells | scaled: DMSO 0%, maximal phenethylamine 100% | shares compounds with TAAR1 agonist | hit rate 82% among 2,400 | activation, % at 3 µM;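 active means activation above a cutoff set at the run's mean compound activation plus 3 SD, cut at about 39% in these data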
Ga16 ag counter: nonselective calcium mobilization agonists, CHO-Ga16 cells, counter-screen for hTAAR1 agonist project, cell-based, fluorescence, CHO-Ga16 parental line | shares compounds with TAAR1 agonist | Fluo-8 calcium fluorescence; normalized to maximal ATP response, DMSO zero | activation, % at 3 µM | hit rate 50% among 2,400 | AID 651787, 2012;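 active means activation above the run cutoff, the mean activation over all tested wells plus 3 SD, cut at about 12% in these data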
TAAR1 desens: TAAR1 desensitization by agonist hits, confirmation, counter-screen for TAAR1 agonist project, cell-based, fluorescence, tachyphylaxis. shares compounds with TAAR1 agonist. CHO RD-HGA16 hTAAR1, Fluo-8 calcium, beta-PEA response inhibition. inhibition, % at 3 µM. hit rate 46% among 2,400. AID 651951, 2012;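 active means inhibition above the run cutoff, the mean inhibition of all test compounds plus 3 SD, cut at about 49% in these data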;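 further: beta-PEA stimulus applied at its EC80; loss of beta-PEA calcium signal after compound pretreatment read as receptor desensitization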
Ga16 nonsel ant: inhibition of ATP-evoked calcium response in CHO-Ga16 cells, counter-screen for TAAR1 agonist project, cell-based, fluorescence; CHO-Ga16 ATP-induced calcium, Fluo-8 fluorescence; inhibition, % at 3 µM; AID 651952, 2012; hit rate 39% among 2,400; shares compounds with TAAR1 agonist;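 active means inhibition above the plate's mean compound inhibition plus 3 SD, computed per plate, cut at about 22% in these data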
A number is an active result; - = inactive; . = no result given. The list is not random: actives were taken first. Their share in the collection is about 4.5%.

SMILES	TAAR1 agonist	TAAR1 antagonist	OX1R antag-1	GPR7 antagonist	CHO parental Ca	OX1R antag-2	GPR7 antag cf	MCHR1 antagonist	TAAR1 ag conf	Ga16 ag counter	TAAR1 desens	Ga16 nonsel ant
CCC(C)NCCOc1ccc(C(C)(C)c2ccccc2)cc1 (stereo unspecified)	53.8	-	-	21.5	-	-	27.4	30.1	69.3	39.4	-	26.4
O=C(COc1ccc(Br)cc1CNCCc1ccccc1)NCc1ccccc1	93.8	68.8	-	30.9	-	-	40.1	53.6	88.7	25.0	80.2	43.3
CCCCOc1ccc(Cl)cc1CSc1nnc(CC)n1N	-	-	-	-	-	-	.	.	.	.	.	.
COC(=O)C(NC(=O)c1ccccc1C)(Nc1ncc(S(=O)(=O)c2ccc([N+](=O)[O-])cc2)s1)C(F)(F)F (stereo unspecified)	70.2	-	-	34.5	-	-	41.1	36.9	54.8	25.7	51.5	22.5
O=C(N/N=C/c1ccc(O)cc1)c1ccc(COc2cc(Cl)ccc2Cl)o1	92.6	75.6	67.3	52.9	59.0	-	68.3	78.0	98.2	69.4	87.2	58.9
CN(/N=C/c1ccc(-c2ccc([N+](=O)[O-])cc2)o1)c1ccccc1	66.1	67.8	60.1	45.4	52.9	-	56.3	71.5	44.2	71.1	63.5	73.7
O=S(=O)(NC1CCCC1)c1ccc(S(=O)(=O)NC2CCCC2)cc1	56.9	-	-	43.4	-	-	51.1	33.2	44.6	23.7	-	31.6
O=C(NCCC1=CCCCC1)c1coc(=O)c(Br)c1	62.0	-	-	32.5	-	-	-	24.2	48.3	-	-	-
C=CCOc1cccn2c(N(C)C(=O)c3ccc(OC)cc3)c(CC)nc12	-	-	.	.	.	.	.	.	.	.	.	.
C=CCNC(=O)c1ccc(OC2CCN(S(=O)(=O)N(C)C)CC2)cc1	-	-	-	-	-	-	.	.	.	.	.	.
CC(=O)N1C[C@@H](CO)[C@@H](N(C)C(=O)Nc2cccc3ccccc23)C[C@H]1c1ccccc1	-	-	.	.	.	.	.	.	.	.	.	.
Cc1ccc(C)c(NC(=S)NCCc2ccc(F)cc2)c1	-	-	-	-	-	-	.	.	.	.	.	.
Cc1cccc(NC(=S)NC(=O)Cc2ccccc2)c1C	82.0	65.0	.	24.3	.	.	33.8	-	77.3	54.5	-	31.8
COc1cc(/C=C2\SC(=Nc3ccc(Cl)c(C(=O)O)c3)NC2=O)c(Br)c(Br)c1O	98.1	76.0	.	39.7	.	.	28.4	48.2	49.1	57.9	57.0	70.2
Cc1cccn2c(=O)c3cc(C(=O)NCc4ccccc4)c(=N)n(CCCN4CCOCC4)c3nc12	-	-	.	.	.	.	.	.	.	.	.	.
N#CC(C#N)=C1C=C2C=C(N3CCOCC3)CCC2CC1 (stereo unspecified)	682.1	108.8	.	34.1	.	.	82.4	96.5	726.1	879.9	106.3	102.9
O=C(Nc1ccccc1N1CCOCC1)C1CCCO1 (stereo unspecified)	-	-	-	.	-	-	.	.	.	.	.	.
Cc1ccc(CN2CC(C(=O)OCc3ccccc3Cl)CC2=O)cc1 (stereo unspecified)	-	-	-	.	-	-	.	.	.	.	.	.
COCCCNC(=O)c1cc(-c2cccnc2)nc2ccccc12	-	-	-	-	-	-	.	.	.	.	.	.
O=c1cc(-c2ccsc2)oc2cc(-c3ccc4c(c3)OCO4)ccc12	-	-	-	.	-	-	.	.	.	.	.	.
O=c1ccc(-c2ccc([N+](=O)[O-])cc2)nn1-c1ccccc1	-	-	-	-	-	-	.	.	.	.	.	.
CC(=O)Nc1ccc(Sc2ncccc2C(=O)Nc2ccc(OC(F)(F)F)cc2)cn1	138.8	104.2	87.7	96.8	77.3	-	98.3	102.5	143.0	107.0	104.3	89.7
CCOC(=O)/C(=C/C=C1\Sc2cc(C)c(C)cc2N1CC)C(C)=O	378.5	107.2	.	24.3	.	.	38.4	75.7	159.9	126.2	90.6	83.8
O=C(Nc1nnc(S(=O)(=O)N2CCCCCC2)s1)c1ccc(Cl)cc1	-	-	-	-	-	-	.	.	.	.	.	.
CCCCCCCCCCOC(=O)Cn1c(COc2ccccc2OC)[n+](C)c2ccccc21	65.8	89.5	76.8	53.2	83.8	-	98.2	107.2	79.1	91.1	94.2	100.0
O=C1/C(=C\c2cc([N+](=O)[O-])ccc2O)SC(=S)N1Cc1ccc(Cl)cc1	83.7	86.8	68.4	35.0	62.1	-	46.8	85.8	112.7	121.1	102.4	96.8
N=C(N)SCCc1cccc(CCSC(=N)N)c1	-	-	-	.	-	-	.	.	.	.	.	.
CC[C@@H](C(=O)[C@@H](C)[C@@H](O)[C@H](C)CCc1ccc(C)c(O)c1C(=O)O)[C@H]1O[C@](CC)([C@H]2CC[C@](O)(CC)[C@H](C)O2)C[C@@H]1C	76.5	67.3	40.1	48.4	38.6	-	47.7	38.4	73.0	64.6	73.4	52.3
CSc1ccc(Cn2nnc(C(=O)NCc3ccccc3)c2N)cc1	98.3	75.1	-	36.7	-	-	56.9	52.3	104.8	48.2	59.5	41.1
